The source made the active and inactive calls. No cut-off for these calls is given here.
Assays:
[1] = target: T1, Peptidyl-prolyl cis-trans isomerase FKBP5 (Homo sapiens) (UniProt Q13451); experiment: Inhibition of human full length N-terminal His-tagged/C-terminal FLAG tagged FKBP51 expressed in Escherichia coli BL21 (DE3) cells at >=10 uM incubated for 30 mins by competitive fluorescence polarization assay
T1 sequence (whole entry): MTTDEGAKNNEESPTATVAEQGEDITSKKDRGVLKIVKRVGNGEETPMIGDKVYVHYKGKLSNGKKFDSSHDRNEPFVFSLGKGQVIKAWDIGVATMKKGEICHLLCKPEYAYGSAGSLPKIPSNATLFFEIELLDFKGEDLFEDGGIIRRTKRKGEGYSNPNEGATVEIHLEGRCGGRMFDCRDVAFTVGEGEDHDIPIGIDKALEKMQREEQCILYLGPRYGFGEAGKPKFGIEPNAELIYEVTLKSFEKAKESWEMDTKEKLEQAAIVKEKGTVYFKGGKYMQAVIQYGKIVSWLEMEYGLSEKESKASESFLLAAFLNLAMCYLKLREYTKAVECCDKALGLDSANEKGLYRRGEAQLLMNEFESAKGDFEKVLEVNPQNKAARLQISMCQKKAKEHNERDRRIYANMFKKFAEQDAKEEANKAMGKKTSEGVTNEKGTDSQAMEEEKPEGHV

[2] = Solubility of compound; format: physicochemical
[3] = target: T2, Peptidyl-prolyl cis-trans isomerase FKBP4 (Homo sapiens, UniProt Q02790); experiment: Inhibition of human full length N-terminal His-tagged/C-terminal FLAG tagged FKBP52 expressed in Escherichia coli BL21 (DE3) cells incubated for 30 mins by competitive fluorescence polarization assay; conditions: 0.5 h
T2 sequence (Q02790 whole entry): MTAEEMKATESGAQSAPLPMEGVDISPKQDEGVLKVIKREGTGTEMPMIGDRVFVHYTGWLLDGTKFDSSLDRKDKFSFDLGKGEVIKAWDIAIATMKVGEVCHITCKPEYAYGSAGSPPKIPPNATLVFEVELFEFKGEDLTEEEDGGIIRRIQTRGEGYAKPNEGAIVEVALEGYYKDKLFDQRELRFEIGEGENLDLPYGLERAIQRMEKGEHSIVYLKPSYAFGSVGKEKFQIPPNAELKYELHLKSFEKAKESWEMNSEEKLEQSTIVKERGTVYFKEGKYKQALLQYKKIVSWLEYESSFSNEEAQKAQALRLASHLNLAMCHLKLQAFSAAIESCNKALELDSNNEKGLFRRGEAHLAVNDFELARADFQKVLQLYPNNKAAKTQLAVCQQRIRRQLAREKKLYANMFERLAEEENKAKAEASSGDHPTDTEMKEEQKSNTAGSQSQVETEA

[4] = target: T3, Peptidyl-prolyl cis-trans isomerase FKBP5 (Homo sapiens, UniProt Q13451); experiment: Inhibition of human full length N-terminal His-tagged/C-terminal FLAG tagged FKBP51 expressed in Escherichia coli BL21 (DE3) cells incubated for 30 mins by competitive fluorescence polarization assay
T3 sequence (Q13451 whole entry): T1 sequence (whole entry)

Cytochrome P450 3A4 = Cytochrome P450 3A4 (Homo sapiens, UniProt P08684); experiment: Inhibition of CYP3A4 (unknown origin); format: ADME
Chain of Cytochrome P450 3A4 (P08684 whole entry): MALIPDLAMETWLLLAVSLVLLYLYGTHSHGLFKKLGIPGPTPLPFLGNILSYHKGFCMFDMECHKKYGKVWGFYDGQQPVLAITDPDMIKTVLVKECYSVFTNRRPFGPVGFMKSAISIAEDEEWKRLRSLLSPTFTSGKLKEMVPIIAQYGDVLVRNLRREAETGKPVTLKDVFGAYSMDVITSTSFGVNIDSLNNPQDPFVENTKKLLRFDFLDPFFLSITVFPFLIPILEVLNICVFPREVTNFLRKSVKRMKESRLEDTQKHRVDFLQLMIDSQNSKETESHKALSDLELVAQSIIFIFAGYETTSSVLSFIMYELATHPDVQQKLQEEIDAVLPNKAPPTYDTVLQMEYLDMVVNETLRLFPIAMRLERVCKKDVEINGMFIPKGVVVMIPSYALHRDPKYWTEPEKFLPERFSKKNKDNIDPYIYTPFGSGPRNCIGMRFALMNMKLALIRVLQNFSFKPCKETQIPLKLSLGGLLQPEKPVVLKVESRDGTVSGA

KB = experiment: Cytotoxicity against human KB/HeLa cells overexpressing FKBP51 assessed as cell death up to 60 uM incubated for 72 hrs by propidium iodide staining based flow cytometry analysis; format: functional
In short: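 KB cells exposed to a range of compound doses for 72 h. 1×10^5 cells washed in PBS, then permeabilized in 0.1% sodium citrate, 0.1% Triton X-100 and 50 µg/mL propidium iodide for 30 min at 4°C in the dark. Nuclear DNA content read by flow cytometry on a log scale with debris gated out by forward scatter; % hypodiploid nuclei taken as dead cells. Four experiments, each in triplicate.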

Row | inhibition [1] | solubility [2] [µM] | inhibition (INH) [3] | Ki [4] [nM] | SMILES | other results
1 | inactive | > 10 | – | – | COc1ccc(CC[C@@H](OC(=O)[C@@H]2CCCCN2C(=O)c2cccc3c2CCCC3)c2cccc(OCC(=O)O)c2)cc1OC | –
2 | inactive | > 10 | – | – | COc1ccc(CC[C@@H](OC(=O)[C@@H]2CCCCN2C(=O)[C@@H]2CCCc3ccccc32)c2cccc(OCC(=O)O)c2)cc1OC | –
3 | – | – | Not Active | 1300 | COc1ccc(CCC(OC(=O)C2CCCCN2C(=O)[C@@H]2CC(=O)C[C@@H]3CCCC[C@H]32)c2cccc(OCCN3CCOCC3)c2)cc1OC (single isomer, unassigned) | –
4 | inactive | > 10 | – | – | COc1ccc(CC[C@@H](OC(=O)[C@@H]2CCCCN2C(=O)c2nccc3ccccc23)c2cccc(OCC(=O)O)c2)cc1OC | –
5 | – | – | Not Active | – | COc1ccc(CC[C@@H](OC(=O)[C@@H]2CCCCN2C(=O)[C@@H]2CCC(O)[C@@H]3CCCC[C@@H]23)c2cccc(OCCN3CCOCC3)c2)cc1OC (stereo not given in full) | –
6 | inactive | > 10 | – | – | COc1ccc(CC[C@@H](OC(=O)[C@@H]2CCCCN2C(=O)c2cccc3cccnc23)c2cccc(OCC(=O)O)c2)cc1OC | –
7 | – | – | Not Active | 490 | COc1ccc(CC[C@@H](OC(=O)[C@@H]2CCCCN2C(=O)[C@H]2[C@@H]3CCCC[C@H]3CC[C@@H]2C)c2cccc(OCC(=O)O)c2)cc1OC | –
8 | – | – | Not Active | 810 | COc1ccc(CC[C@@H](OC(=O)[C@@H]2CCCCN2C(=O)[C@@H]2CCC[C@@H]3CCCC[C@H]32)c2cccc(OCC(=O)O)c2)cc1OC | IC50 (Cytochrome P450 3A4): 8400 nM
9 | inactive | > 10 | – | – | COc1ccc(CC[C@@H](OC(=O)[C@@H]2CCCCN2C(=O)c2ccnc3ccccc23)c2cccc(OCC(=O)O)c2)cc1OC | –
10 | – | – | Not Active | 2600 | COc1ccc(CC[C@@H](OC(=O)[C@@H]2CCCCN2C(=O)[C@@H]2CCC[C@@H]3CCC[C@H]32)c2cccc(OCC(=O)O)c2)cc1OC | –
11 | inactive | > 10 | – | – | COc1ccc(CC[C@@H](OC(=O)[C@@H]2CCCCN2C(=O)c2cccc3ccccc23)c2cccc(OCC(=O)O)c2)cc1OC | Activity (KB): inactive
12 | – | – | Not Active | 2000 | COc1ccc(CC[C@@H](OC(=O)[C@@H]2CCCCN2C(=O)[C@H]2[C@@H]3CCCC[C@H]3C=C[C@@H]2C)c2cccc(OCC(=O)O)c2)cc1OC | –
13 | – | – | Not Active | 2400 | COc1ccc(CC[C@@H](OC(=O)[C@@H]2CCCCN2C(=O)[C@@H]2CC=C[C@@H]3CCCC[C@H]32)c2cccc(OCC(=O)O)c2)cc1OC | –
14 | – | – | Not Active | 2600 | COc1ccc(CCC(OC(=O)C2CCCCN2C(=O)[C@@H]2CC=C[C@@H]3CCCC[C@H]32)c2cccc(OCCN3CCOCC3)c2)cc1OC (single isomer, unassigned) | –
15 | – | – | Not Active | 8200 | COc1ccc(CC[C@@H](OC(=O)[C@@H]2CCCCN2C(=O)[C@@H]2C[C@H]3OC(C)(C)O[C@H]3[C@@H]3CCCC[C@H]32)c2cccc(OCCN3CCOCC3)c2)cc1OC | –
16 | – | – | Not Active | 1900 | COc1ccc(CCC(OC(=O)C2CCCCN2C(=O)[C@H]2[C@@H]3CCCC[C@H]3C=C[C@@H]2C)c2cccc(OCCN3CCOCC3)c2)cc1OC (single isomer, unassigned) | –
17 | – | – | Not Active | 3100 | COc1ccc(CC[C@@H](OC(=O)[C@@H]2CCCCN2C(=O)[C@@H]2CCC(=O)[C@@H]3CCC[C@H]32)c2cccc(OCC(=O)O)c2)cc1OC | –
18 | – | – | Not Active | 230 | COc1ccc(CCC(OC(=O)C2CCCCN2C(=O)[C@@H]2CCC(=O)[C@@H]3CCCC[C@H]32)c2cccc(OCCN3CCOCC3)c2)cc1OC (single isomer, unassigned) | –
19 | – | – | Not Active | 28000 | COc1ccc(CC[C@@H](OC(=O)[C@@H]2CCCCN2C(=O)[C@@H]2CC(=O)C[C@@H]3CCC[C@H]32)c2cccc(OCC(=O)O)c2)cc1OC | –
20 | inactive | > 10 | – | – | COc1ccc(CC[C@@H](OC(=O)[C@@H]2CCCCN2C(=O)C2=CCc3ccccc32)c2cccc(OCC(=O)O)c2)cc1OC | –
21 | – | – | Not Active | 330 | COc1ccc(CCC(OC(=O)C2CCCCN2C(=O)[C@H]2[C@@H]3CCCC[C@H]3C(=O)C[C@@H]2C)c2cccc(OCCN3CCOCC3)c2)cc1OC (single isomer, unassigned) | –
22 | – | – | Not Active | 7800 | COc1ccc(CC[C@@H](OC(=O)[C@@H]2CCCCN2C(=O)[C@@H]2CC=C[C@@H]3CCC[C@H]32)c2cccc(OCC(=O)O)c2)cc1OC | –

Source: ChEMBL document CHEMBL4376844, “A Novel Decalin-Based Bicyclic Scaffold for FKBP51-Selective Ligands” (J Med Chem, 2020)
